# Measured values as given in ChEMBL document CHEMBL5724801, “EUbOPEN Chemogenomics Library - Multiplex” (2024).
# Several values for one entry are separate records, joined by “and”; a condition that tells them apart may be missing. Equal values may be shown once.
# Test system: Fibroblast
# Test: Multiplex assay against human fibroblast
# Assay type: toxicity, cell-based
# Conditions: 12 h, 1 µM, compound concentration 1 uM
# In short: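 Tubulin, mitochondrial-mass and membrane-permeability phenotypes are per cents of healthy-nucleus cells. Cells were gated by CellPathfinder machine learning into Hoechst high-intensity objects or normal cells, normal cells into healthy, pyknosed or fragmented nuclei, and pyknosed cells into mitotic or apoptotic. Before that, live cells stained at seeding with Hoechst33342, BioTracker Green Microtubule Cytoskeleton Dye, MitoTracker Red and Annexin V Alexa Fluor 680 were imaged on a CQ1 microscope at 37°C and 5% CO2 after compound addition.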
Structure (SMILES),Population Apoptotic (%),Population Fragmented Nuclei (%),Population Healthy Nuclei (%),Population Hoechst High Intensity Objects (%),Population Membrane Permeable-Phenotype (%),Population Mitochondria Different-Phenotype (%),Population Mitotic Cells (%),Population Normal (%),Population Pyknosed Nuclei (%),Population Tubulin-Different-Phenotype (%)
"CCCn1c(=O)c2[nH]c(C3CCCC3)nc2n(CCC)c1=O [1,3-DIPROPYL-8-CYCLOPENTYLXANTHINE [DPCPX]]",38% and 30%,10% and 25%,73% and 46%,3%,0% and 1%,1% and 10%,61% and 69%,96%,15% and 28%,29% and 50%
CCC(=N\O)/C(C)=C/c1ccc(F)cc1 [A-079],15.91% and 23.08%,8.18% and 2.86%,71.82% and 82.29%,0%,3.16% and 4.86%,3.16% and 9.72%,84.09% and 76.92%,100%,20% and 14.86%,10.13% and 14.58%

# Same assay, conditions: 12 h, 1 µM, compound concentration 1 uM
row,Structure (SMILES),Total Cell Count
1,"CCCn1c(=O)c2[nH]c(C3CCCC3)nc2n(CCC)c1=O [1,3-DIPROPYL-8-CYCLOPENTYLXANTHINE [DPCPX]]",175 and 156
2,CCC(=N\O)/C(C)=C/c1ccc(F)cc1 [A-079],220 and 175

# Same assay, conditions: 12 h, 10 µM, compound concentration 10 uM
Structure (SMILES),Population Apoptotic (%),Population Fragmented Nuclei (%),Population Healthy Nuclei (%),Population Hoechst High Intensity Objects (%),Population Membrane Permeable-Phenotype (%),Population Mitochondria Different-Phenotype (%),Population Mitotic Cells (%),Population Normal (%),Population Pyknosed Nuclei (%),Population Tubulin-Different-Phenotype (%)
"CCCn1c(=O)c2[nH]c(C3CCCC3)nc2n(CCC)c1=O [1,3-DIPROPYL-8-CYCLOPENTYLXANTHINE [DPCPX]]",58% and 25%,18% and 32%,65% and 47%,3% and 6%,0% and 12%,10% and 3%,41% and 75%,96% and 93%,17% and 20%,47% and 59%
CCC(=N\O)/C(C)=C/c1ccc(F)cc1 [A-079],11.32% and 27.78%,6.99% and 5.71%,64.52% and 81.43%,0%,5.83% and 7.02%,5% and 9.65%,88.68% and 72.22%,100%,28.49% and 12.86%,13.33% and 21.93%

# Same assay, conditions: 12 h, 10 µM, compound concentration 10 uM
row,Structure (SMILES),Total Cell Count
1,"CCCn1c(=O)c2[nH]c(C3CCCC3)nc2n(CCC)c1=O [1,3-DIPROPYL-8-CYCLOPENTYLXANTHINE [DPCPX]]",104 and 129
2,CCC(=N\O)/C(C)=C/c1ccc(F)cc1 [A-079],186 and 140

# Same assay, conditions: 24 h, 1 µM, compound concentration 1 uM
Structure (SMILES),Population Apoptotic (%),Population Fragmented Nuclei (%),Population Healthy Nuclei (%),Population Hoechst High Intensity Objects (%),Population Membrane Permeable-Phenotype (%),Population Mitochondria Different-Phenotype (%),Population Mitotic Cells (%),Population Normal (%),Population Pyknosed Nuclei (%),Population Tubulin-Different-Phenotype (%)
"CCCn1c(=O)c2[nH]c(C3CCCC3)nc2n(CCC)c1=O [1,3-DIPROPYL-8-CYCLOPENTYLXANTHINE [DPCPX]]",50% and 75%,13% and 30%,77% and 48%,2% and 3%,0% and 4%,2% and 12%,50% and 24%,97% and 96%,9% and 21%,30% and 54%
CCC(=N\O)/C(C)=C/c1ccc(F)cc1 [A-079],15.15% and 10.53%,10% and 1.7%,75.65% and 87.5%,0%,2.3% and 3.25%,2.87% and 6.49%,84.85% and 89.47%,100%,14.35% and 10.8%,10.92% and 9.74%

# Same assay, conditions: 24 h, 1 µM, compound concentration 1 uM
row,Structure (SMILES),Total Cell Count
1,"CCCn1c(=O)c2[nH]c(C3CCCC3)nc2n(CCC)c1=O [1,3-DIPROPYL-8-CYCLOPENTYLXANTHINE [DPCPX]]",177 and 159
2,CCC(=N\O)/C(C)=C/c1ccc(F)cc1 [A-079],230 and 176

# Same assay, conditions: 24 h, 10 µM, compound concentration 10 uM
Structure (SMILES),Population Fragmented Nuclei (%),Population Healthy Nuclei (%),Population Hoechst High Intensity Objects (%),Population Membrane Permeable-Phenotype (%),Population Mitochondria Different-Phenotype (%),Population Mitotic Cells (%),Population Normal (%),Population Pyknosed Nuclei (%),Population Tubulin-Different-Phenotype (%),Total Cell Count
"CCCn1c(=O)c2[nH]c(C3CCCC3)nc2n(CCC)c1=O [1,3-DIPROPYL-8-CYCLOPENTYLXANTHINE [DPCPX]]",17% and 35%,61% and 40%,3% and 6%,6% and 8%,9% and 4%,36% and 79%,96% and 93%,22% and 24%,49% and 63%,104 and 125
CCC(=N\O)/C(C)=C/c1ccc(F)cc1 [A-079],8.85% and 6.62%,72.92% and 77.48%,0%,10.71% and 3.42%,7.86% and 4.27%,82.86% and 79.17%,100%,18.23% and 15.89%,19.29% and 19.66%,192 and 151

# Same assay, conditions: 24 h, 10 µM, compound concentration 10 uM
row,Structure (SMILES),Population Apoptotic (%)
1,CCC(=N\O)/C(C)=C/c1ccc(F)cc1 [A-079],17.14% and 20.83%

# Same assay, conditions: 48 h, 1 µM, compound concentration 1 uM
Structure (SMILES),Population Apoptotic (%),Population Fragmented Nuclei (%),Population Healthy Nuclei (%),Population Hoechst High Intensity Objects (%),Population Membrane Permeable-Phenotype (%),Population Mitotic Cells (%),Population Normal (%),Population Pyknosed Nuclei (%),Population Tubulin-Different-Phenotype (%),Total Cell Count
"CCCn1c(=O)c2[nH]c(C3CCCC3)nc2n(CCC)c1=O [1,3-DIPROPYL-8-CYCLOPENTYLXANTHINE [DPCPX]]",72% and 47%,16% and 39%,70% and 48%,2% and 7%,0% and 5%,27% and 52%,97% and 92%,12%,35% and 55%,182 and 170
CCC(=N\O)/C(C)=C/c1ccc(F)cc1 [A-079],46.15% and 36.36%,10.24% and 4.69%,84.65% and 89.58%,0%,0.47% and 4.65%,53.85% and 63.64%,100%,5.12% and 5.73%,,254 and 192

# Same assay, conditions: 48 h, 10 µM, compound concentration 10 uM
Structure (SMILES),Population Apoptotic (%),Population Fragmented Nuclei (%),Population Healthy Nuclei (%),Population Hoechst High Intensity Objects (%),Population Mitochondria Different-Phenotype (%),Population Mitotic Cells (%),Population Normal (%),Population Pyknosed Nuclei (%),Population Tubulin-Different-Phenotype (%),Total Cell Count
"CCCn1c(=O)c2[nH]c(C3CCCC3)nc2n(CCC)c1=O [1,3-DIPROPYL-8-CYCLOPENTYLXANTHINE [DPCPX]]",57% and 50%,24% and 43%,55% and 45%,3% and 2%,13% and 8%,42% and 50%,96% and 97%,20% and 10%,50% and 78%,98 and 136
CCC(=N\O)/C(C)=C/c1ccc(F)cc1 [A-079],20% and 36.36%,12.33% and 5.62%,80.82% and 87.5%,0%,,80% and 63.64%,100%,6.85% and 6.88%,6.78% and 17.86%,219 and 160

# Same assay, conditions: 48 h, 10 µM, compound concentration 10 uM
row,Structure (SMILES),Population Membrane Permeable-Phenotype (%)
1,CCC(=N\O)/C(C)=C/c1ccc(F)cc1 [A-079],1.69% and 6.43%
